Measured values published in ChEMBL document CHEMBL1157195, “Synthesis, cytotoxic activity, and SAR analysis of the derivatives of taxchinin A and brevifoliol” (Bioorg Med Chem, 2008).
Calls of active or inactive are those of the source. The rule behind the calls is not given here.

Tested on: not listed separately
Assay: (§1) Cytotoxicity against human A459 cells after 72 hrs by sulforhodamine B assay
Format: cell-based
Settings: Homo sapiens, A459, 72 h; read-out: IC50
Summary of the method: (§2)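 Human non-small lung cancer cells (A459, ATCC), exponentially growing, seeded at 4 × 10^4/mL in 96-well plates and pre-incubated 72 h at 37 °C, 5% CO2. Compounds added at 100, 10, 1 and 0.1 μM; further 72 h exposure. Cells fixed with cold 50% TCA (4 °C, 1 h), stained 30 min with 0.4% SRB in 1% acetic acid, dye solubilized in 10 mM unbuffered Tris; OD read at 570 nm.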
Compound `CC(=O)O[C@H]1CC=C(C=O)[C@H]2C[C@@]34C[C@@H](OC3(C)C)C(C)=C4[C@@H](OC(=O)c3ccccc3)[C@H](OC(C)=O)[C@]12C` has an IC50 of 6.17 µM.
For `C=C1[C@H]2C=C3CC(=O)C(C)=C3C(OC(=O)c3ccccc3)=C[C@]2(C)[C@@H](OC(C)=O)C[C@@H]1O`, the IC50 was 80.7 µM.
`C=C1[C@@H](O)C[C@H](OC(C)=O)[C@@]2(C)[C@@H](OC(C)=O)[C@H](OC(=O)c3ccccc3)C3=C(C)[C@@H](O[Si](C)(C)C(C)(C)C)C[C@@]3(C(C)(C)O)[C@@H](OC(C)=O)[C@H]12` gave an IC50 of 12.4 µM.
With `C=C1C(=O)C[C@H](OC(C)=O)[C@@]2(C)[C@@H](OC(C)=O)[C@H](OC(=O)c3ccccc3)C3=C(C)[C@H]4C[C@]3([C@@H](OC(C)=O)[C@H]12)C(C)(C)O4` the IC50 was 0.75 µM.
For `C=C1C(=O)C=C[C@]2(C)[C@@H]1C=C1CC(=O)C(C)=C1[C@@H](OC(=O)c1ccccc1)[C@@H]2OC(C)=O`, the IC50 was 2.8 µM.
In the case of `CC(=O)O[C@H]1CC=C(C=O)[C@H]2C[C@]3(C(C)(C)O)CC(=O)C(C)=C3[C@@H](OC(=O)c3ccccc3)[C@H](OC(C)=O)[C@]12C`, the IC50 is reported as 31.6 µM.
With `C=C1C(=O)C=C[C@@]2(C)[C@@H](OC(C)=O)[C@H](OC(=O)c3ccccc3)C3=C(C)[C@@H](O)C[C@@]3(C(C)(C)O)[C@@H](OC(C)=O)[C@H]12` the IC50 was 5.89 µM.
Work on `C=C1C(=O)C[C@H](OC(C)=O)[C@@]2(C)[C@@H](OC(C)=O)[C@H](OC(=O)c3ccccc3)C3=C(C)[C@@H](O)C[C@@]3(C(C)(C)O)[C@@H](OC(C)=O)[C@H]12` yielded an IC50 of 3.16 µM.
Compound `C=C1C(=O)C=C[C@@]2(C)[C@@H](OC(C)=O)[C@H](OC(=O)c3ccccc3)C3=C(C)C(=O)C[C@@]3(C(C)(C)O)[C@@H](OC(C)=O)[C@H]12` has an IC50 of 2.48 µM.
Work on `C=C1[C@H]2C=C3CC(=O)C(C)=C3[C@@H](OC(=O)c3ccccc3)[C@H](OC(C)=O)[C@]2(C)[C@@H](OC(C)=O)C[C@@H]1O` yielded an IC50 of 21.5 µM.
Work on `C=C1C(=O)C[C@H](OC(C)=O)[C@@]2(C)[C@@H](OC(C)=O)[C@H](OC(=O)c3ccccc3)C3=C(C)C(=O)C[C@@]3(C(C)(C)O)[C@@H](OC(C)=O)[C@H]12` [5,13-DIOXOTAXCHININ A] yielded an IC50 of 1.68 µM.
`C=C1[C@@H](O)C[C@H](OC(C)=O)[C@@]2(C)[C@@H](OC(C)=O)[C@H](OC(=O)c3ccccc3)C3=C(C)C(=O)C[C@@]3(C(C)(C)O)[C@@H](OC(C)=O)[C@H]12` [13-OXO-TAXCHININ A] showed an IC50 of 91.6 µM.
`C=C1C(=O)C=C[C@]2(C)[C@@H]1C[C@]1(C(C)(C)O)CC(=O)C(C)=C1[C@@H](OC(=O)c1ccccc1)[C@@H]2OC(C)=O` gave an IC50 of 6.22 µM.
`C=C1[C@@H](O[Si](CC)(CC)CC)C[C@H](OC(C)=O)[C@]2(C)[C@@H]1C=C1CC(=O)C(C)=C1[C@@H](OC(=O)c1ccccc1)[C@@H]2OC(C)=O` showed an IC50 of 17.4 µM.
In the case of `C=C1[C@@H](O)C[C@H](OC(C)=O)[C@@]2(C)[C@@H](OC(C)=O)[C@H](OC(=O)c3ccccc3)C3=C(C)[C@@H](O)C[C@@]3(C(C)(C)O)[C@@H](OC(C)=O)[C@H]12` [TAXCHININ A], the IC50 is reported as 60.5 µM.
Work on `C=C1[C@H]2C[C@@]34C[C@@H](OC3(C)C)C(C)=C4[C@@H](OC(=O)c3ccccc3)[C@H](OC(C)=O)[C@]2(C)[C@@H](OC(C)=O)C[C@@H]1O` yielded an IC50 of 46.5 µM.
In the case of `CC(=O)O[C@H]1CC=C(C=O)[C@H]2C=C3CC(=O)C(C)=C3[C@@H](OC(=O)c3ccccc3)[C@H](OC(C)=O)[C@]12C`, the IC50 is reported as 11.3 µM.
`C=C1[C@@H](O[Si](CC)(CC)CC)C[C@H](OC(C)=O)[C@@]2(C)[C@@H](OC(C)=O)[C@H](OC(=O)c3ccccc3)C3=C(C)[C@@H](O[Si](CC)(CC)CC)C[C@@]3(C(C)(C)O)[C@@H](OC(C)=O)[C@H]12` gave an IC50 of 87.3 µM.
In the case of `C=C1C(=O)C[C@H](OC(C)=O)[C@@]2(C)[C@@H](OC(C)=O)[C@H](OC(=O)c3ccccc3)C3=C(C)[C@@H](O[Si](C)(C)C(C)(C)C)C[C@@]3(C(C)(C)O)[C@@H](OC(C)=O)[C@H]12`, the IC50 is reported as 0.48 µM.

Same assay, conditions: a459
In the case of `C=C1[C@@H](O)C[C@H](OC(C)=O)[C@@]2(C)[C@@H](OC(C)=O)[C@H](OC(=O)c3ccccc3)C3=C(C)[C@H]4C[C@]3([C@@H](OC(C)=O)[C@H]12)C(C)(C)O4`, the IC50 is reported as “Not Active”.
For `C=C1[C@@H](O[Si](C)(C)C(C)(C)C)C[C@H](OC(C)=O)[C@@]2(C)[C@@H](OC(C)=O)[C@H](OC(=O)c3ccccc3)C3=C(C)[C@@H](O[Si](C)(C)C(C)(C)C)C[C@@]3(C(C)(C)O)[C@@H](OC(C)=O)[C@H]12`, the IC50 was “Not Active”.

Tested on: A459
Assay: as §1
Format: cell-based
Settings: not given
Summary of the method: as §2
In the case of `C=C1[C@H]2C[C@]3(C(C)(C)O)C[C@H](O)C(C)=C3[C@@H](OC(=O)c3ccccc3)[C@H](OC(C)=O)[C@]2(C)[C@@H](OC(C)=O)C[C@@H]1O`, the Activity is reported as “inactive”.
For `C=C1[C@H]2C[C@]3(C(C)(C)O)CC(=O)C(C)=C3[C@@H](OC(=O)c3ccccc3)[C@H](OC(C)=O)[C@]2(C)[C@@H](OC(C)=O)C[C@@H]1O`, the Activity was “inactive”.
